Tested on: patients with myelofibrosis
Assay: Phase I safety: drug-related adverse events, DLTs, tolerability
Format: in vivo, human
Summary of the method: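 Design was 3+3 dose escalation of oral test compound QD (75–400 mg) or BID (100–400 mg) in 28-day cycles. AEs were graded by CTCAE v4.0 with causality, alongside labs, ECGs, vital signs and physical exams. A DLT was grade 4 cytopenia, other grade 3/4 hematologic toxicity, or grade 3/4 non-hematologic toxicity, excluding manageable GI events. The population was all patients dosed ≥1 time.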

[1] = baseline platelet count <100 × 10^9/l
[2] = baseline platelet count <100 × 10^9/l (n=16)
[3] = baseline platelet count ⩾100 × 10^9/l
[4] = baseline platelet count ⩾100 × 10^9/l (n=32)

C[C@H](Nc1cc(-c2cnn(C)c2)cc(Nc2cnccn2)n1)c1ccc(F)cc1 [NS-018] was tested, and the “Cases of anemia (grade 2)” value (300 mg QD) was 1 case, the “Rate of discontinuations owing to AEs” value (300 mg QD) was 13% and the “Drug-related anemia, Grade 1/2” value (300 mg QD (n=16)) was 1 (6) n (%). The “Drug-related anemia, all grades” value (300 mg QD (n=16)) was 1 (6) n (%), the “Drug-related diarrhea, all grade” value (300 mg QD (n=16)) was 2 (13) n (%) and the “Drug-related diarrhea, grade 3 or 4” value (300 mg QD (n=16)) was 0 n (%). The “Drug-related dizziness, all grade” value (300 mg QD (n=16)) was 3 (19) n (%), the “Drug-related dizziness, grade 3 or 4” value (300 mg QD (n=16)) was 1 (6) n (%) and the “Drug-related esophageal reflux, all grade” value (300 mg QD (n=16)) was 1 (6) n (%). For the same compound, the “Drug-related esophageal reflux, grade 3 or 4” value (300 mg QD (n=16)) was 0 n (%), the “Drug-related headache, all grade” value (300 mg QD (n=16)) was 2 (13) n (%) and the “Drug-related headache, grade 3 or 4” value (300 mg QD (n=16)) was 0 n (%). The “Drug-related nausea, all grade” value (300 mg QD (n=16)) was 0 n (%), the “Drug-related paresthesia, all grade” value (300 mg QD (n=16)) was 1 (6) n (%) and the “Drug-related paresthesia, grade 3 or 4” value (300 mg QD (n=16)) was 0 n (%). The “Drug-related thrombocytopenia, Grade 1/2” value (300 mg QD (n=16)) was 0 n (%), the “Drug-related thrombocytopenia, Grade 3” value (300 mg QD (n=16)) was 2 (13) n (%) and the “Drug-related thrombocytopenia, Grade 4” value (300 mg QD (n=16)) was 1 (6) n (%). For the same compound, the “Drug-related thrombocytopenia, all grades” value (300 mg QD (n=16)) was 3 (19) n (%), the “Drug-related vomiting, all grade” value (300 mg QD (n=16)) was 1 (6) n (%) and the “Drug-related vomiting, grade 3 or 4” value (300 mg QD (n=16)) was 0 n (%). The “Drug-related weight increased, all grade” value (300 mg QD (n=16)) was 0 n (%), the “Drug-related grade 3 dyspnea” value (300 mg QD cohort) was 6% and the “Patients who discontinued owing to AEs (beyond DLT)” value (400 mg BID) was 2 patients. The “Drug-related anemia, Grade 1/2” value (400 mg BID (n=8)) was 1 (13) n (%), the “Drug-related anemia, Grade 3” value (400 mg BID (n=8)) was 1 (13) n (%) and the “Drug-related anemia, Grade 4” value (400 mg BID (n=8)) was 0 n (%). The “Drug-related anemia, all grades” value (400 mg BID (n=8)) was 2 (25) n (%), the “Drug-related diarrhea, all grade” value (400 mg BID (n=8)) was 1 (13) n (%) and the “Drug-related diarrhea, grade 3 or 4” value (400 mg BID (n=8)) was 0 n (%). For the same compound, the “Drug-related dizziness, all grade” value (400 mg BID (n=8)) was 2 (25) n (%), the “Drug-related dizziness, grade 3 or 4” value (400 mg BID (n=8)) was 1 (13) n (%) and the “Drug-related esophageal reflux, all grade” value (400 mg BID (n=8)) was 0 n (%). For the same compound, the “Drug-related headache, all grade” value (400 mg BID (n=8)) was 1 (13) n (%), the “Drug-related headache, grade 3 or 4” value (400 mg BID (n=8)) was 0 n (%) and the “Drug-related nausea, all grade” value (400 mg BID (n=8)) was 0 n (%). For the same compound, the “Drug-related paresthesia, all grade” value (400 mg BID (n=8)) was 0 n (%), the “Drug-related thrombocytopenia, Grade 1/2” value (400 mg BID (n=8)) was 0 n (%) and the “Drug-related thrombocytopenia, Grade 3” value (400 mg BID (n=8)) was 1 (13) n (%). For the same compound, the “Drug-related thrombocytopenia, Grade 4” value (400 mg BID (n=8)) was 0 n (%), the “Drug-related thrombocytopenia, all grades” value (400 mg BID (n=8)) was 1 (13) n (%) and the “Drug-related vomiting, all grade” value (400 mg BID (n=8)) was 0 n (%). For the same compound, the “Drug-related weight increased, all grade” value (400 mg BID (n=8)) was 0 n (%), the “DLT: grade 3 dizziness” value (400 mg BID cohort) was 1 patient and the “Tolerability as judged by the Safety Review Committee” value (400 mg BID/QD, based on proportion of drug-related neurological AEs) was “intolerable”. The “Drug-related anemia, Grade 1/2” value (400 mg QD (n=4)) was 1 (25) n (%), the “Drug-related anemia, all grades” value (400 mg QD (n=4)) was 1 (25) n (%) and the “Drug-related diarrhea, all grade” value (400 mg QD (n=4)) was 1 (25) n (%). The “Drug-related diarrhea, grade 3 or 4” value (400 mg QD (n=4)) was 0 n (%), the “Drug-related dizziness, all grade” value (400 mg QD (n=4)) was 1 (25) n (%) and the “Drug-related dizziness, grade 3 or 4” value (400 mg QD (n=4)) was 0 n (%). The “Drug-related esophageal reflux, all grade” value (400 mg QD (n=4)) was 0 n (%), the “Drug-related headache, all grade” value (400 mg QD (n=4)) was 0 n (%) and the “Drug-related nausea, all grade” value (400 mg QD (n=4)) was 1 (25) n (%). For the same compound, the “Drug-related nausea, grade 3 or 4” value (400 mg QD (n=4)) was 0 n (%), the “Drug-related paresthesia, all grade” value (400 mg QD (n=4)) was 1 (25) n (%) and the “Drug-related paresthesia, grade 3 or 4” value (400 mg QD (n=4)) was 0 n (%). The “Drug-related thrombocytopenia, all grades” value (400 mg QD (n=4)) was 0 n (%), the “Drug-related vomiting, all grade” value (400 mg QD (n=4)) was 0 n (%) and the “Drug-related weight increased, all grade” value (400 mg QD (n=4)) was 1 (25) n (%). The “Drug-related weight increased, grade 3 or 4” value (400 mg QD (n=4)) was 0 n (%), the “Recommended phase II dose (RP2D)” value (QD, oral) was 300 mg and the “Additional patients (beyond DLT) who discontinued owing to AEs” value (all cohorts) was 7 patients. For the same compound, the “Dose reduction owing to dizziness” value (all cohorts) was 4 n, the “Patients with dose reductions owing to AEs” value (all cohorts) was 11 patients and the “Patients with dose-limiting toxicities (DLTs)” value (all cohorts (n=48)) was 2 patients. The “Treatment discontinuation because of AEs” value (all cohorts (n=48), data cutoff 21 July 2015) was 8 n, the “Drug-related anemia, Grade 1/2” value (all dose cohorts (n=48)) was 4 (8) n (%) and the “Drug-related anemia, Grade 3” value (all dose cohorts (n=48)) was 3 (6) n (%). For the same compound, the “Drug-related anemia, Grade 4” value (all dose cohorts (n=48)) was 0 n (%), the “Drug-related anemia, all grades” value (all dose cohorts (n=48)) was 7 (15) n (%) and the “Drug-related diarrhea, all grade” value (all dose cohorts (n=48)) was 7 (15) n (%). For the same compound, the “Drug-related diarrhea, grade 3 or 4” value (all dose cohorts (n=48)) was 0 n (%), the “Drug-related dizziness, all grade” value (all dose cohorts (n=48)) was 11 (23) n (%) and the “Drug-related dizziness, grade 3 or 4” value (all dose cohorts (n=48)) was 3 (6) n (%). The “Drug-related esophageal reflux, all grade” value (all dose cohorts (n=48)) was 3 (6) n (%), the “Drug-related esophageal reflux, grade 3 or 4” value (all dose cohorts (n=48)) was 0 n (%) and the “Drug-related headache, all grade” value (all dose cohorts (n=48)) was 3 (6) n (%). The “Drug-related headache, grade 3 or 4” value (all dose cohorts (n=48)) was 0 n (%), the “Drug-related nausea, all grade” value (all dose cohorts (n=48)) was 9 (19) n (%) and the “Drug-related nausea, grade 3 or 4” value (all dose cohorts (n=48)) was 1 (2) n (%). The “Drug-related paresthesia, all grade” value (all dose cohorts (n=48)) was 4 (8) n (%), the “Drug-related paresthesia, grade 3 or 4” value (all dose cohorts (n=48)) was 1 (2) n (%) and the “Drug-related thrombocytopenia, Grade 1/2” value (all dose cohorts (n=48)) was 5 (10) n (%). The “Drug-related thrombocytopenia, Grade 3” value (all dose cohorts (n=48)) was 5 (10) n (%), the “Drug-related thrombocytopenia, Grade 4” value (all dose cohorts (n=48)) was 3 (6) n (%) and the “Drug-related thrombocytopenia, all grades” value (all dose cohorts (n=48)) was 13 (27) n (%). For the same compound, the “Drug-related vomiting, all grade” value (all dose cohorts (n=48)) was 3 (6) n (%), the “Drug-related vomiting, grade 3 or 4” value (all dose cohorts (n=48)) was 0 n (%) and the “Drug-related weight increased, all grade” value (all dose cohorts (n=48)) was 4 (8) n (%). The “Drug-related weight increased, grade 3 or 4” value (all dose cohorts (n=48)) was 0 n (%), the “Drug-related anemia, all grades” value (all patients (n=48)) was 15% and the “Drug-related anemia, grade 3/4” value (all patients (n=48)) was 6%. For the same compound, the Drug-related dizziness (all patients (n=48)) was 23%, the Drug-related nausea (all patients (n=48)) was 19% and the “Drug-related thrombocytopenia, all grades” value (all patients (n=48)) was 27%. For the same compound, the “Drug-related thrombocytopenia, grade 3/4” value (all patients (n=48)) was 17%, the “Drug-related thrombocytopenia, all grades” value [1] was 44% and the “Drug-related thrombocytopenia, grade 3/4” value [1] was 38%. The “Drug-related thrombocytopenia, Grade 1/2” value [2] was 1 (6) n (%), the “Drug-related thrombocytopenia, Grade 3” value [2] was 3 (19) n (%) and the “Drug-related thrombocytopenia, Grade 4” value [2] was 3 (19) n (%). For the same compound, the “Drug-related thrombocytopenia, all grades” value [2] was 7 (44) n (%), the “Drug-related thrombocytopenia, all grades” value [3] was 19% and the “Drug-related thrombocytopenia, grade 3/4” value [3] was 6%. The “Drug-related thrombocytopenia, Grade 1/2” value [4] was 4 (13) n (%), the “Drug-related thrombocytopenia, Grade 3” value [4] was 2 (6) n (%) and the “Drug-related thrombocytopenia, Grade 4” value [4] was 0 n (%). For the same compound, the “Drug-related thrombocytopenia, all grades” value [4] was 6 (19) n (%) and the “Grade 4 neurologic events” value (during the study) was “No grade 4 neurologic events”.
